pIC50: −log10 of the molar value.
Legend:
[1] = target: Aldo-keto reductase family 1 member B1 (Rattus norvegicus) (UniProt P07943); experiment: In vitro percentage inhibition of rat lens aldose reductase at 10E-6 M concentration
Outline: (§1)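 Rat lens (Fischer-344, both sexes) aldose reductase, assayed by spectrophotometric monitoring of NADPH oxidation. Compounds dissolved in 0.2 M NaHCO3. Inhibition at a single concentration, triplicate determinations.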

[2] = In vitro percentage inhibition of formation of DNPH-reactive carbonyl groups in BSA exposed to fructose at […] concentration; format: functional
[3] = target: Aldo-keto reductase family 1 member B1 (Rattus norvegicus, UniProt P07943); experiment: In vitro inhibitory activity of compound against rat lens aldose reductase
[4] = target: Aldo-keto reductase family 1 member B1 (Rattus norvegicus) (UniProt P07943); experiment: In vitro percentage inhibition of rat lens aldose reductase at 10E-5 M concentration; outline: as §1
[5] = In vitro percentage inhibition of glycation-induced fluorescence changes of BSA at 5 mM concentration; format: functional
Outline: (§2)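 Bovine serum albumin (fraction V, essentially fatty acid free) incubated with fructose for 28 days. Compounds given as potassium salts in water; trolox as reference.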

[6] = In vitro percentage inhibition of formation of DNPH-reactive carbonyl groups in BSA exposed to fructose at 1 mM concentration; format: functional; outline: as §2
[7] = In vitro percentage inhibition of glycation-induced fluorescence changes of BSA at […] concentration; format: functional
[8] = target: Aldo-keto reductase family 1 member B1 (Rattus norvegicus) (UniProt P07943); experiment: In vitro percentage inhibition of rat lens aldose reductase at 10E-7 M concentration; outline: as §1
[9] = In vitro percentage inhibition of formation of DNPH-reactive carbonyl groups in BSA exposed to fructose at 5 mM concentration; format: functional; outline: as §2
[10] = In vitro percentage inhibition of glycation-induced fluorescence changes of BSA at 1 mM concentration; format: functional; outline: as §2

| inhibition [1] [%] | pIC50 [3] | inhibition [4] [%] | inhibition [8] [%] | Compound | inhibition [2] [%] | inhibition [5] [%] | inhibition [6] [%] | inhibition [7] [%] | inhibition [9] [%] | inhibition [10] [%] |
| --- | --- | --- | --- | --- | --- | --- | --- | --- | --- | --- |
| 68 | 6.40 | 88 | 29 | O=C(c1ccccc1)c1ccn(-c2cc(F)c(O)c(F)c2)c1 | 55 | 74 | 48 | 68 | 61 | 64 |
|  |  |  |  | Cc1c(C)c2c(c(C)c1O)CCC(C)(C(=O)O)O2 (centres undefined) |  |  | 36 |  |  | 59 |
| 13 | 4.63 | 24 |  | Oc1c(F)cc(-n2cccc2)cc1F |  |  |  |  |  |  |
| 37 | 5.71 | 78 |  | O=C(O)Cn1ccc(C(=O)c2ccccc2)c1 | 51 | 81 | 28 | 67 | 67 | 48 |

Source: ChEMBL document CHEMBL1148454, “[1-(3,5-difluoro-4-hydroxyphenyl)-1H-pyrrol-3-yl]phenylmethanone as a bioisostere of a carboxylic acid aldose reductase inhibitor” (J Med Chem, 2004)
